The source made the active and inactive calls. The rule behind the calls is not given here.
Experiments:
[1] = biological target: Mitogen-activated protein kinase; ERK1/ERK2 (Homo sapiens) (UniProt P27361+P28482); assay: Inhibition of ERK1/2 in human HCC827 cells assessed as blocking of ERK1/2 pulldown at 1 uM in presence of TL13-68 incubated for 2 hrs by Western blot analysis; type: cell-based
Summary of the method: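 H1975 or HCC827 cells treated with 1 μM compound or DMSO for 2 h, rinsed twice in cold PBS, and lysed in M-PER with protease/phosphatase inhibitors. Lysate rocked overnight at 4 °C with 1 μM TL13-68, then streptavidin pulldown with five cold washes. Bound kinases detected by Western blot. Two independent experiments.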

[2] = tested on: ALK tyrosine kinase receptor (Homo sapiens), Q9UM73 [L1196M]; assay: Binding affinity to wild-type human partial length ALK L1196M mutant (I1088 to E1409 residues) expressed in mammalian expression system assessed as residual binding level at 1 uM by Kinomescan method relative to control
[3] = biological target: Aurora kinase A (Homo sapiens) (UniProt O14965); assay: Binding affinity to wild-type human partial length AURKA (E122 to K401 residues) expressed in mammalian expression system assessed as residual binding level at 1 uM by Kinomescan method relative to control
[4] = biological target: Serine/threonine-protein kinase B-raf (Homo sapiens) (UniProt P15056); assay: Binding affinity to wild-type human partial length BRAF (S429 to E741 residues) expressed in mammalian expression system assessed as residual binding level at 1 uM by Kinomescan method relative to control
[5] = tested on: Epidermal growth factor receptor (Homo sapiens), P00533 [T790M]; assay: Binding affinity to human partial length EGFR T790M mutant (R669 to G1022 residues) expressed in mammalian expression system assessed as residual binding level at 1 uM by Kinomescan method relative to control
Summary of the method: (§1)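 KinomeScan active site-directed competition binding panel (468 kinases), compound tested at 1 μM. Result expressed as remaining kinase signal versus DMSO control (percent of control).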

[6] = tested on: Receptor-type tyrosine-protein kinase FLT3 (Homo sapiens), P36888 [D835Y]; assay: Binding affinity to human partial length FLT3 D835Y mutant (Q580 to Y969 residues) expressed in bacterial expression system assessed as residual binding level at 1 uM by Kinomescan method relative to control; summary of the method: as §1
[7] = biological target: Rhodopsin kinase GRK1 (Homo sapiens) (UniProt Q15835); assay: Binding affinity to wild-type human full length GRK1 (M1 to S563 residues) expressed in mammalian expression system assessed as residual binding level at 1 uM by Kinomescan method relative to control
Summary of the method: (§2)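 KinomeScan, an active site-directed competition binding panel of 468 kinases. The test compound was at 1 μM. The readout is remaining kinase binding as a percentage of the DMSO control. Scores above 35% were treated as weak binding and not listed.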

[8] = biological target: Mitogen-activated protein kinase kinase kinase kinase 1 (Homo sapiens) (UniProt Q92918); assay: Binding affinity to wild-type human full length HPK1 (M1 to R799 residues) expressed in bacterial expression system assessed as residual binding level at 1 uM by Kinomescan method relative to control
Summary of the method: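 Active-site-directed KinomeScan competition binding panel covering 468 kinases, compound tested at 1 μM. Each readout is the kinase signal remaining with compound, expressed as a percentage of the DMSO control. […]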

[9] = biological target: Tyrosine-protein kinase ITK/TSK (Homo sapiens) (UniProt Q08881); assay: Binding affinity to wild-type human partial length ITK (R335 to L620 residues) expressed in bacterial expression system assessed as residual binding level at 1 uM by Kinomescan method relative to control
[10] = biological target: MAP/microtubule affinity-regulating kinase 4 (Homo sapiens) (UniProt Q96L34); assay: Binding affinity to wild-type human partial length MARK4 (K29 to G340 residues) expressed in bacterial expression system assessed as residual binding level at 1 uM by Kinomescan method relative to control
[11] = biological target: Mitogen-activated protein kinase 12 (Homo sapiens) (UniProt P53778); assay: Binding affinity to wild-type human full length p38-gamma (M1 to L367 residues) expressed in mammalian expression system assessed as residual binding level at 1 uM by Kinomescan method relative to control; summary of the method: as §2
[12] = biological target: Cyclin-dependent kinase 14 (Homo sapiens) (UniProt O94921); assay: Binding affinity to wild-type human full length PFTK1 (M1 to H451 residues) expressed in bacterial expression system assessed as residual binding level at 1 uM by Kinomescan method relative to control
Summary of the method: (§3)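 Active-site-directed competition binding panel (KinomeScan) covering 468 kinases. Test agent was screened at 1 μM. The read-out is the remaining kinase signal expressed relative to a DMSO control. Scores above 35%, taken as weak binding, were not reported.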

[13] = tested on: Phosphatidylinositol 4,5-bisphosphate 3-kinase catalytic subunit alpha isoform (Homo sapiens), P42336 [C420R]; assay: Binding affinity to human partial length PIK3CA C420R mutant (R108 to N1068 residues) expressed in mammalian expression system assessed as residual binding level at 1 uM by Kinomescan method relative to control; summary of the method: as §1
[14] = biological target: Phosphatidylinositol 4-phosphate 5-kinase type-1 alpha (Homo sapiens) (UniProt Q99755); assay: Binding affinity to wild-type human full length PIP5K1A (M1 to H562 residues) expressed in bacterial expression system assessed as residual binding level at 1 uM by Kinomescan method relative to control; summary of the method: as §3
[15] = tested on: Proto-oncogene tyrosine-protein kinase receptor Ret (Homo sapiens), P07949 [V804L]; assay: Binding affinity to human partial length RET V804L mutant (E713 to D1014 residues) expressed in bacterial expression system assessed as residual binding level at 1 uM by Kinomescan method relative to control; summary of the method: as §1
[16] = biological target: Ribosomal protein S6 kinase alpha-3 (Homo sapiens) (UniProt P51812); assay: Binding affinity to wild-type human partial length N- terminal RSK2 kinase domain 1 (M1 to D394 residues) expressed in mammalian expression system assessed as residual binding level at 1 uM by Kinomescan method relative to control
[17] = biological target: STE20/SPS1-related proline-alanine-rich protein kinase (Homo sapiens) (UniProt Q9UEW8); assay: Binding affinity to wild-type human partial length STK39 (P43 to I357 residues) expressed in mammalian expression system assessed as residual binding level at 1 uM by Kinomescan method relative to control
[18] = biological target: Tyrosine-protein kinase SYK (Homo sapiens) (UniProt P43405); assay: Binding affinity to wild-type human partial length SYK (D354 to N635 residues) expressed in bacterial expression system assessed as residual binding level at 1 uM by Kinomescan method relative to control
[19] = biological target: Serine/threonine-protein kinase tousled-like 2 (Homo sapiens) (UniProt Q86UE8); assay: Binding affinity to wild-type human partial length TLK2 (E424 to N749 residues) expressed in bacterial expression system assessed as residual binding level at 1 uM by Kinomescan method relative to control
[20] = biological target: High affinity nerve growth factor receptor (Homo sapiens) (UniProt P04629); assay: Binding affinity to wild-type human partial length TRKA (G475 to G790 residues) expressed in mammalian expression system assessed as residual binding level at 1 uM by Kinomescan method relative to control

Cyclin-dependent kinase 14 (Homo sapiens), sequence (O94921 whole entry, the tested form may be a part): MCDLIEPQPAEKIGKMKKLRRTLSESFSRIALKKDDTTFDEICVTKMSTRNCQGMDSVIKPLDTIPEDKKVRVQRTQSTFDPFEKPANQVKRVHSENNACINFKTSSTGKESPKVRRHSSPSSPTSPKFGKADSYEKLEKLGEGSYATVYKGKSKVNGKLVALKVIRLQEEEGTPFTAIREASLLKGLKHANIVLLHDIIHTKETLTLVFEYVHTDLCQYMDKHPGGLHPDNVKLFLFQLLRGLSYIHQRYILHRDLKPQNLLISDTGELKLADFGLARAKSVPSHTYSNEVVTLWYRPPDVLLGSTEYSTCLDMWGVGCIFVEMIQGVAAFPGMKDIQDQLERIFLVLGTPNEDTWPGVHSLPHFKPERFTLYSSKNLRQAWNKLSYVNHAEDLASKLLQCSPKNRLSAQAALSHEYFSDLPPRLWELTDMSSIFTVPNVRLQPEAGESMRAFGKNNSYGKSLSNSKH
MAP/microtubule affinity-regulating kinase 4 (Homo sapiens), sequence (Q96L34 whole entry, the tested form may be a part): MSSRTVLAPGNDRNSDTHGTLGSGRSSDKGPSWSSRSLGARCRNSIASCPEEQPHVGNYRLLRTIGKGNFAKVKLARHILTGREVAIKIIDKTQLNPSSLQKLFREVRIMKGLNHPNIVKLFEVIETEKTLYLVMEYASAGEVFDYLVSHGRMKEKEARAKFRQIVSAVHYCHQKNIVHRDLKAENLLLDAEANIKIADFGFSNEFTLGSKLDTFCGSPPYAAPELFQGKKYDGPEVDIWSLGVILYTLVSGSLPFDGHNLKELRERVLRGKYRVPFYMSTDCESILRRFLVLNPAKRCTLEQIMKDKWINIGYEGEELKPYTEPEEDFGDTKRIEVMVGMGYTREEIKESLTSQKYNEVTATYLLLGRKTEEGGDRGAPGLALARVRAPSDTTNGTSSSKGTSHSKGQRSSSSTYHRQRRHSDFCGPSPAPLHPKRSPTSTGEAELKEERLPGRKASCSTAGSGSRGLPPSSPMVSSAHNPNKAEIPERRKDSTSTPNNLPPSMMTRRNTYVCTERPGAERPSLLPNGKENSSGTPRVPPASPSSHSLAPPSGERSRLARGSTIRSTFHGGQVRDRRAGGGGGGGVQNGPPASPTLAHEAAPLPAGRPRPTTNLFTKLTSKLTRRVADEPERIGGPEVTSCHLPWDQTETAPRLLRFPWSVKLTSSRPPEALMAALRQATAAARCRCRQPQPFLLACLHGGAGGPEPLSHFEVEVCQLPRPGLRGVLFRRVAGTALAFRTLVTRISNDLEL
Ribosomal protein S6 kinase alpha-3 (Homo sapiens), sequence (P51812 whole entry, the tested form may be a part): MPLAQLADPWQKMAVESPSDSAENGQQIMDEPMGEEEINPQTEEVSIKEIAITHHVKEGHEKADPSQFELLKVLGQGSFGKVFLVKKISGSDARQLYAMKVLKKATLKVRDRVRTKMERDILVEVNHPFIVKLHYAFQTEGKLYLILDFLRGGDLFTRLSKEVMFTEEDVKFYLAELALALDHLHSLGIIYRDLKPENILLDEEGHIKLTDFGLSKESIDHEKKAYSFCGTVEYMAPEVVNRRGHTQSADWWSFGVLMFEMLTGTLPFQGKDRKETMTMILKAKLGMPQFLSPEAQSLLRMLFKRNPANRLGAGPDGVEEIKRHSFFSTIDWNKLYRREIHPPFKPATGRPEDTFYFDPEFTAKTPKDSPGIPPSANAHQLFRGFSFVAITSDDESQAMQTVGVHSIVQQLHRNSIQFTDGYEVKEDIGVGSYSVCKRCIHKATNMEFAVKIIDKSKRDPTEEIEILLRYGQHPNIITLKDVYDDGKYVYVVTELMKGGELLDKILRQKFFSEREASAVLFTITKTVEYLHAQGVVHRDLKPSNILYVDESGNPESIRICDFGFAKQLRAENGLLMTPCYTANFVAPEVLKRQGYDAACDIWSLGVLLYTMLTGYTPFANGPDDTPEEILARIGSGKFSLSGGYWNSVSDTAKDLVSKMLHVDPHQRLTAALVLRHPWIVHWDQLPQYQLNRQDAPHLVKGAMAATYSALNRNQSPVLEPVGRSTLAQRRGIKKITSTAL
Mitogen-activated protein kinase; ERK1/ERK2 (Homo sapiens), sequence (P27361 whole entry, looked up): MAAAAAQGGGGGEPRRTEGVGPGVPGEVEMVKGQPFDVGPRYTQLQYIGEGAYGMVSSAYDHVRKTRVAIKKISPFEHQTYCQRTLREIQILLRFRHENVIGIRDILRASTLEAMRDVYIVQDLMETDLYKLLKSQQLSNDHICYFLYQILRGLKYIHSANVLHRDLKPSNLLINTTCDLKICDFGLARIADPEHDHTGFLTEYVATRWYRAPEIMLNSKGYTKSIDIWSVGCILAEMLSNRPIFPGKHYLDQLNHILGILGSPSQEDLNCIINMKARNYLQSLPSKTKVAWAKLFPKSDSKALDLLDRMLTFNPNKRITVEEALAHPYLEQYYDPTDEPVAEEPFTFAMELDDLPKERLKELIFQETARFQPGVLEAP
Mitogen-activated protein kinase; ERK1/ERK2 (Homo sapiens), sequence (P28482 whole entry, looked up): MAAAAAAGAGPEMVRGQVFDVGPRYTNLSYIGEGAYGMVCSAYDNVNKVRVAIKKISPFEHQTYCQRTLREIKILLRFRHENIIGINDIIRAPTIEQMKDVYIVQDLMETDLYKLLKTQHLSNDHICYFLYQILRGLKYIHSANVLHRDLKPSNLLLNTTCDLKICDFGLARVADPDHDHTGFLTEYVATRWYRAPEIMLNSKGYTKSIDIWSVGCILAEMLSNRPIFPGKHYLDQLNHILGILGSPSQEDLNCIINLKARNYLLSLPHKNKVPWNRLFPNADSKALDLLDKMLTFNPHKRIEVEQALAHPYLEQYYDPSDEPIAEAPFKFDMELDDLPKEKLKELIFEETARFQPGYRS
Aurora kinase A (Homo sapiens), sequence (O14965 whole entry, the tested form may be a part): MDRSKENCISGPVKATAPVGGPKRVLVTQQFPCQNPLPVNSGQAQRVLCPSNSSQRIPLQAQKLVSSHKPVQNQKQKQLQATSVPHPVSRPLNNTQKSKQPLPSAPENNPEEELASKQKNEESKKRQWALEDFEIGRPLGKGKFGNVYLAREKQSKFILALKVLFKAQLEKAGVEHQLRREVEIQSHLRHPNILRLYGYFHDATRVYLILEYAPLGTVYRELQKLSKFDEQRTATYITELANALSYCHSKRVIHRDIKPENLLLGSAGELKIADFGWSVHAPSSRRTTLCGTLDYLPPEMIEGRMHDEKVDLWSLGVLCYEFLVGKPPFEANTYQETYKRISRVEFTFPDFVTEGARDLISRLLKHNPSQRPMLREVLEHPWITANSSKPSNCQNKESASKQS
Phosphatidylinositol 4,5-bisphosphate 3-kinase catalytic subunit alpha isoform (Homo sapiens), P42336 [C420R], sequence (P42336 whole entry C420R, the tested form may be a part, canonical isoform): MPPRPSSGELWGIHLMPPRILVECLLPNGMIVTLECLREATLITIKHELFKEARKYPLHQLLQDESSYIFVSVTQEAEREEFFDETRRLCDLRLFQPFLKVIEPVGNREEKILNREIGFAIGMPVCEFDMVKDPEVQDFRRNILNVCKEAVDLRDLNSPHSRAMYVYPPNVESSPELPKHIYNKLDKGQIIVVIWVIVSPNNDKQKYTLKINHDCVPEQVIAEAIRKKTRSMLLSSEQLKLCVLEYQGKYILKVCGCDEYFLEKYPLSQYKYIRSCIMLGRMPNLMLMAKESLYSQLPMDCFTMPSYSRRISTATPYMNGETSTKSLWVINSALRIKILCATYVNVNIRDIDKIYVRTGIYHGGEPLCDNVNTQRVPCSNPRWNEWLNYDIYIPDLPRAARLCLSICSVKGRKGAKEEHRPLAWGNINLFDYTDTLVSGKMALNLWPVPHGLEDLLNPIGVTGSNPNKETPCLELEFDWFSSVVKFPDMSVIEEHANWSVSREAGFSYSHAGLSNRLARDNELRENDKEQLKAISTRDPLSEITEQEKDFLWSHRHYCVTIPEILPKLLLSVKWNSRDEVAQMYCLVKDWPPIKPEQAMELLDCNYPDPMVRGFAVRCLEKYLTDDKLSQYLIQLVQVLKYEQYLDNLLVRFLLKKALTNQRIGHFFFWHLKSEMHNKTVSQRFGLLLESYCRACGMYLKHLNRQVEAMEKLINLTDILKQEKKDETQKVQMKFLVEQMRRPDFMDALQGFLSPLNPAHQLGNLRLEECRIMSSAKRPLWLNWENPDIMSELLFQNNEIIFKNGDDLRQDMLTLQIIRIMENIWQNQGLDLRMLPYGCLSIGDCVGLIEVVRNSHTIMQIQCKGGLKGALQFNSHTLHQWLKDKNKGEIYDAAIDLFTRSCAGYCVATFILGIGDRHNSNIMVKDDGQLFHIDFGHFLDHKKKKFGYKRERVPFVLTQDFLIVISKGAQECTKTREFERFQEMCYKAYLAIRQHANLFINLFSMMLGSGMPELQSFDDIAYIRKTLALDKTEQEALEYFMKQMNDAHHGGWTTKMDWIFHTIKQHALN
Serine/threonine-protein kinase tousled-like 2 (Homo sapiens), sequence (Q86UE8 whole entry, looked up, the tested form may be a part): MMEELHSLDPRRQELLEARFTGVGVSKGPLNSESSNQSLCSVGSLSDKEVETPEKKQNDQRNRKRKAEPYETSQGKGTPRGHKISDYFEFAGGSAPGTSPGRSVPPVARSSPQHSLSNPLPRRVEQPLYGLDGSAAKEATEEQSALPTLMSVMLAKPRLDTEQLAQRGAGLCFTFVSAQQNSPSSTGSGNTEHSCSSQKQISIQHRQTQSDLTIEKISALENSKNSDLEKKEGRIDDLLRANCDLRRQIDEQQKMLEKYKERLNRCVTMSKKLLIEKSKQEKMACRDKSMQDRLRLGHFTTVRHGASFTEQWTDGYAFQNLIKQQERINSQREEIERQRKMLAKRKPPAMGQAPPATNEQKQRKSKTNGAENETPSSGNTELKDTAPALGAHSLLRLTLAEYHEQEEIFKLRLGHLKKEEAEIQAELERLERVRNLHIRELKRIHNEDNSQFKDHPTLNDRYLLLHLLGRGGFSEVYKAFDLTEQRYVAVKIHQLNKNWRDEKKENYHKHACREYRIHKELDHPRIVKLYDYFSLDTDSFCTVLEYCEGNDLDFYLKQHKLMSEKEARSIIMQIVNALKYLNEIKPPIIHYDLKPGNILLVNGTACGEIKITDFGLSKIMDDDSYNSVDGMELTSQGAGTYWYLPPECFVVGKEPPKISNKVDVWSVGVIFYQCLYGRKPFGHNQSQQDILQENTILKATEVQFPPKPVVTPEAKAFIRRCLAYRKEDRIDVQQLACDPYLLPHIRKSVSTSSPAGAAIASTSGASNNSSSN

In the case of `C=CC(=O)Nc1ccccc1Nc1nc(Nc2ccc(N3CCN(C)CC3)cc2)ncc1C(=O)Nc1c(C)cccc1Cl`, the inhibition [1] is reported as “inactive”, the Activity [2] is reported as 90% and the Activity [3] is reported as 100%. For the same molecule, the Activity [4] was 100%, the Activity [5] was 100% and the Activity [6] was 100%. The Activity [7] was 69%, the Activity [8] was 100% and the Activity [9] was 100%. The Activity [10] was 95%, the Activity [11] was 97% and the Activity [12] was 100%. The Activity [13] was 100%, the Activity [14] was 100% and the Activity [15] was 100%. The Activity [16] was 75%, the Activity [17] was 65% and the Activity [18] was 100%. It also gave an Activity [19] of 100% and an Activity [20] of 100%.
